One series has as its system Vero cells. In words: Cytotoxicity for Vero cells. The series is classed as cell-based.
The subject of series [1] is Toxoplasma gondii (tachyzoites). In words: T. gondii tachyzoites growth assay. Type of series: cell-based. As to conditions: tachyzoites expressing red fluorescent protein in hTERT cells. An outline of the steps:
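hTERT host cells grown in high-glucose DMEM with 1% fetal bovine serum, 2 mM glutamine and 1 mM pyruvate at 37 °C in humid 5% CO2. They were inoculated with 4 × 10⁴ RFP-expressing tachyzoites/well in the same medium. Plates were incubated at 37 °C and read daily through covered lids, bottom fluorescence ex 544/em 590 nm. EC50 was fitted as I = Imax·C/(EC50 + C), with Imax = 100%.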

The test system of a further series is T. cruzi (amastigotes). As to conditions: clinically more relevant form of T. cruzi; cited from earlier work.
The next series concerns Trypanosoma cruzi. Particulars: protection not as efficient as ketoconazole (positive control); cited from earlier work.
Series [2] deals with epimastigotes (EP strain). Particulars: ergosterol and its 24-ethyl analogue; cited from earlier work.

Consider 9 molecules from PMC3831659 (European journal of medicinal chemistry, 2013).

For the molecule `O=[N+]([O-])c1cccc(Oc2ccc(OCCOC3CCCCO3)cc2)c1` (stereo not drawn) [Compound 10, 4-(3-Nitrophenoxy)phenoxyethyl Tetrahydro-2H-pyran-2-yl Ether], in the series on Vero cells (Alamar Blue assay), the “Cytotoxicity on Vero cells ED50” value was above 50 µM.
Consider `N#CSCCOc1ccc(Oc2cccc([N+](=O)[O-])c2)cc1` [Compound 13, 4-(3-Nitrophenoxy)phenoxyethyl Thiocyanate], for which, in the series on Vero cells (Alamar Blue assay), the “Cytotoxicity on Vero cells ED50” value is above 50 µM.
As for `COc1ccc(Oc2ccc(OCCSC#N)cc2)cc1` [Compound 21, 4-(4-Methoxyphenoxy)phenoxyethyl Thiocyanate], the “Cytotoxicity on Vero cells ED50” value in the series on Vero cells (Alamar Blue assay) is above 100 µM.
As for `COc1cccc(Oc2ccc(OCCSC#N)cc2)c1` [Compound 22, 4-(3-Methoxyphenoxy)phenoxyethyl Thiocyanate], the “Toxoplasma gondii (tachyzoites) ED50” value in series [1] is 6.7 ± 3.1 µM. The “Cytotoxicity on Vero cells ED50” value with Vero cells (Alamar Blue assay) is above 50 µM.
For `c1cncc(Oc2ccc(OCCOC3CCCCO3)cc2)c1` (stereo not drawn) [Compound 25, 4-(Pyridin-3-yloxy)phenoxyethyl Tetrahydro-2H-pyran-2-yl Ether], in that order: “vanishing antiparasitic activity” and above 50 µM.
For `N#CSCCOc1ccc(Oc2cccnc2)cc1` [Compound 28, 4-(Pyridin-3-yloxy)phenoxyethyl Thiocyanate], in that order: 7.5 ± 0.8 µM and above 50 µM.
As to `N#CSCCOc1cccc(Oc2ccccc2)c1` [Compound 36, 3-Phenoxyphenoxyethyl Thiocyanate], the “Cytotoxicity on Vero cells ED50” value in the series on Vero cells (Alamar Blue assay) was above 50 µM.
Consider `COc1ccc(Oc2cccc(OCCSC#N)c2)cc1` [Compound 37, 3-(4-Methoxyphenoxy)phenoxyethyl Thiocyanate], for which, in the series with Vero cells (Alamar Blue assay), the “Cytotoxicity on Vero cells ED50” value is above 50 µM.
For the molecule `N#CSCCOc1ccc(Oc2ccccc2)cc1` [WC-9, 4-Phenoxyphenoxyethyl thiocyanate], the “IC50 against T. cruzi amastigotes” value in the series with T. cruzi (amastigotes) is listed as “low nanomolar range”. For the same molecule, the “effect on parasitemia in murine models of Chagas disease” value with Trypanosoma cruzi is “able to impair parasitemia”. The “depletion of parasite endogenous sterols” value in series [2] is “almost complete disappearance of the parasite sterols”. In addition, the “Cytotoxicity on Vero cells ED50” value in the series on Vero cells (African green monkey) is above 50 µM.
